Calls of active or inactive are those of the source. The rule behind the calls is not given here.
What was measured:
[1] = Cytotoxicity against human U87/CD4/CCR5 cells assessed as reduction in cell viability incubated for 3 days by XTT assay; format: cell-based; conditions: time 3 day; for CC50 at 72 h: U87/CD4/CCR5 cells
Outline: (§1)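 Viability read by the colorimetric XTT method in the stated cell line, run alongside the antiviral assays on the same cells; CC50 calculated from the viability data; values reported as mean ± standard deviation.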

[2] = target: Envelope glycoprotein gp160 (Human immunodeficiency virus 1) (UniProt Q6QLK5); test: Inhibition of gp120 in HIV-1 ADA infected in CD4-negative dog Cf2Th-CCR5 cells assessed as antagonism of viral entry by measuring inhibition of viral infection at 20 to 60 uM pretreated for 30 mins before viral infection and incubated for 48 hrs by luciferase assay; format: cell-based; conditions: dose 20-60 µM, time 48.5 hrs
Sequence of Envelope glycoprotein gp160 (Human immunodeficiency virus 1) (Q6QLK5 1-814): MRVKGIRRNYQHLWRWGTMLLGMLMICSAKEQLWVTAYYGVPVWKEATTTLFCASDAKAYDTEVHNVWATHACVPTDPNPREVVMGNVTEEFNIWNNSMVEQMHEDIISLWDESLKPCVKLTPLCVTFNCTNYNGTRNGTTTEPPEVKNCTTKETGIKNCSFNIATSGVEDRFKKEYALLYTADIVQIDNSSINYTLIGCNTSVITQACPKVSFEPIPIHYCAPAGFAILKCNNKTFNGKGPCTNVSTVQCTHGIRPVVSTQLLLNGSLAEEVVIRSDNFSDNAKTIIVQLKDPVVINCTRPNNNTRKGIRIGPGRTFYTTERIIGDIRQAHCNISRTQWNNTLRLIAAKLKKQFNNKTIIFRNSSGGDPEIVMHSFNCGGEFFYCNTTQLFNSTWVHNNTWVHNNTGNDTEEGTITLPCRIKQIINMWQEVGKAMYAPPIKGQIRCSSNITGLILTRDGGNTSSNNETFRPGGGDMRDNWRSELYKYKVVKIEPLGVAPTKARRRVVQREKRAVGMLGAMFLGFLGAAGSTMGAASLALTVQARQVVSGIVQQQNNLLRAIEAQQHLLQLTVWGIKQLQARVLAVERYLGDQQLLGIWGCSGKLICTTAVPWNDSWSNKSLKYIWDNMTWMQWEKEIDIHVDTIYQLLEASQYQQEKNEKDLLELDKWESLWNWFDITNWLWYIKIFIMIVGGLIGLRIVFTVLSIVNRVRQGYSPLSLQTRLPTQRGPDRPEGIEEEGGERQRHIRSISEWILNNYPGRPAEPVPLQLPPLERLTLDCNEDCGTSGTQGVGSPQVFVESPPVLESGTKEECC
Outline: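 CD4-negative Cf2Th-CCR5 cells infected with a luciferase-expressing recombinant CD4-dependent HIV-1 ADA pseudovirus under escalating compound concentrations. Read-out is relative infectivity: infection with compound divided by infection without compound. Three independent experiments, each run in triplicate.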

[3] = Inhibition of glycoprotein in VSV-G pseudotyped MLV virus infected in human U87/CD4/CCR5 cells assessed as inhibition of viral infection pretreated for 30 mins before viral infection and measured after 3 days by luciferase based single cycle infection assay; format: cell-based; conditions: Murine leukemia virus
Outline: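 Specificity counter-screen in which U87-CD4-CCR5 cells are infected with the luciferase-reporter control pseudovirus MLV-GP/VSV-G/Luc; IC50 is derived from inhibition of infection.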

[4] = Inhibition of gp120 in HIV-1 NL4-3 HXB-2-Luc pseudotyped virus infected in human TZM-bl cells assessed as reduction in viral infection pretreated for 30 mins before viral infection and measured after 3 days by luciferase based single cycle infection assay; format: cell-based, HIV-1 M:B_HXB2R; conditions: Human immunodeficiency virus 1, NL4-3, TZM-bl
Outline: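 Single-cycle infection of TZM-bl cells with the HIV-1 NL4-3-HXB2-Luc pseudotyped virus bearing Env of lab-adapted HIV-1 HXB-2 (CXCR4-tropic), with luciferase read-out.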

[5] = Cytotoxicity against CD4-negative dog Cf2Th-CCR5 cells assessed as reduction in cell viability incubated for 3 days by XTT assay; format: cell-based, Canis lupus familiaris; conditions: time 3 day; for CC50: cf2th-ccr5, 72 h; outline: as §1
[6] = target: Human immunodeficiency virus type 1 reverse transcriptase (Human immunodeficiency virus 1, UniProt Q72547); test: Inhibition of recombinant HIV1 reverse transcriptase by colorimetric assay
[7] = (§2) Cytotoxicity against human TZM-bl cells assessed as reduction in cell viability incubated for 3 days by XTT assay; format: cell-based; conditions: TZM-bl cells, time 3 day
TZM = test: as §2; format: cell-based; conditions: tzm, 72 h, time 3 day

Row | Compound | IC50 [4] [µM] | CC50 at 72 h [7] [µM] | further results
1 | NC[C@@H](NC(=O)c1ccc(-c2ccc(Cl)cc2)[nH]1)c1nccs1 | 2.4 | 38.9 | CC50 at 72 h [1]: 45.5 µM; inhibition [2]: Active; IC50 [3]: 12 µM; CC50 at 72 h ([5]; CD4-negative Cf2Th-CCR5 cells): 24.7 µM; IC50 [6]: 31 µM
2 | Cc1nc([C@@H](CCN)NC(=O)C(=O)Nc2ccc(Cl)cc2)sc1CO | 10.6 | ≥ 46.6 | –
3 | Cc1nc([C@H](CCN)NC(=O)C(=O)Nc2ccc(Cl)cc2)sc1CO | ≥ 14.7 | ≥ 38.3 | –
4 | NC[C@H](NC(=O)c1ccc(OCC2CCCCC2)cc1)c1ncc(CO)s1 | > 15 | 26.5 | –
5 | NC[C@H](NC(=O)Cc1ccc(OCC2CCCCC2)cc1)c1ncc(CO)s1 | > 25 | 47.5 | –
6 | O=C(N[C@H](CC1CCNCC1)c1nc(CO)cs1)c1ccc(-c2ccc(C(F)(F)F)cc2)[nH]1 | > 12.5 | > 40 | –
7 | Cc1nc([C@@H](CN)NC(=O)NC(=O)c2ccc(Cl)cc2)sc1CO | > 54 | > 54 | –
8 | Cc1nc([C@H](CN)NC(=O)c2cc3cc(Cl)ccc3[nH]2)sc1CO | 50 | > 55 | –
9 | NC[C@@H](NC(=O)Cc1ccc(OCC2CCCCC2)cc1)c1ncc(CO)s1 | > 25 | 27.9 | –
10 | NC[C@@H](NC(=O)c1ccc(OCC2CCCCC2)cc1)c1ncc(CO)s1 | > 15 | 28.2 | –
11 | NC[C@@H](NC(=O)c1ccc(NCC2CCCCC2)cc1)c1ncc(CO)s1 | > 15 | 56.5 | –
12 | NCCNC(=O)c1ccc(-c2ccc(Cl)c(F)c2)[nH]1 | 3.3 | – | CC50 (TZM): 17.8 µM
13 | NC[C@H](NC(=O)CNCc1ccc(Cl)cc1)c1ncc(CO)s1 | > 23.4 | > 70 | –
14 | NC[C@H](NC(=O)c1ccc(-c2ccc(Cl)cc2)[nH]1)c1nccs1 | 1 | 36.5 | CC50 at 72 h [1]: 59.1 µM; IC50 [3]: 16.2 µM; IC50 [6]: 18.9 µM
15 | NC[C@@H](NC(=O)CNCc1ccc(Cl)cc1)c1ncc(CO)s1 | > 23.4 | > 70 | –
16 | NC[C@H](NC(=O)c1ccc(C2CCCCC2)[nH]1)c1ncc(CO)s1 | > 17 | > 57 | –

Row | Compound | IC50 [4] [µM] | CC50 at 72 h [7] [µM] | further results
17 | Cc1nc([C@H](CN)NC(=O)c2cc3ccccc3[nH]2)sc1CO | > 60 | > 60 | –
18 | NC[C@H](NC(=O)C(=O)NCc1ccc(Cl)c(F)c1)c1ncc(CO)s1 | > 15 | > 77.6 | –
19 | Cc1nc([C@H](CN)NC(=O)C(=O)Nc2ccc(Cl)cc2)sc1CO | > 27 | > 54 | –
20 | O=C(N[C@@H](CC1CCNCC1)c1nc(CO)cs1)c1ccc(-c2ccc(C(F)(F)F)cc2)[nH]1 | > 12.5 | > 40 | –
21 | O=C(NC1CCNCC1)c1ccc(-c2ccc(Cl)c(F)c2)[nH]1 | 4.9 | 9.7 | –
22 | CC1(C)CC(NC(=O)C(=O)Nc2ccc(Cl)cc2)CC(C)(C)N1 | 6.9 | 60 | CC50 [5]: > 60 µM; IC50 [6]: > 300 µM
23 | O=C(NC1(c2nc(CO)cs2)CCNCC1)c1ccc(-c2ccc(C(F)(F)F)cc2)[nH]1 | 5 | – | CC50 ([1]; u87/cd4/ccr5, 72 h): 57.7 µM; IC50 [3]: 6.2 µM; IC50 [6]: 1.7 µM; CC50 (TZM): 33.7 µM
24 | Cc1nc([C@@H](CN)NC(=O)C(=O)Nc2ccc(Cl)cc2)sc1CO | > 27 | > 54 | –
25 | Cc1nc([C@@H](CN)NC(=O)c2cc3cc(Cl)ccc3[nH]2)sc1CO | > 40 | 47 | –
26 | Cc1nc([C@@H](CN)NC(=O)c2cc3ccccc3[nH]2)sc1CO | > 60 | > 60 | –
27 | NC[C@H](NC(=O)c1ccc(NCC2CCCCC2)cc1)c1ncc(CO)s1 | > 15 | 56.5 | –
28 | NC[C@@H](NC(=O)C(=O)NCc1ccc(Cl)c(F)c1)c1ncc(CO)s1 | > 15 | > 77.6 | –
29 | NC[C@@H](NC(=O)c1ccc(C2CCCCC2)[nH]1)c1ncc(CO)s1 | > 17 | > 57 | –
30 | Cc1cc(-c2ccc(C(F)(F)F)cn2)[nH]c1C(=O)NC(CN)c1ncc(CO)s1 (stereo not given) | – | – | inhibition [2]: Active; CC50 [5]: > 47 µM
31 | Cc1nc([C@H](CN)NC(=O)NC(=O)c2ccc(Cl)cc2)sc1CO | > 54 | > 54 | –

Reference: ChEMBL document CHEMBL4828712, “Design of gp120 HIV-1 entry inhibitors by scaffold hopping via isosteric replacements” (Eur J Med Chem, 2021)
